# This is one part of a sample in which hits are shown more often than they occur.
# H69AR inhibit – growth inhibitors of human H69AR lung tumor cells. H69AR lung tumor viability, ATP luminescence, 72 h; stronger effect = lower value. actives 6% (n = 85,000). viability, % at 10 µM;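 active means viability at or below 40%; inactive means viability above 40%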;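 further: multidrug resistant small cell line overexpressing MRP-1 efflux transporter; 100% = mean luminescence of untreated control wells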
# Fibroblast inh – blocks proliferation of human lung fibroblasts | viability, % at 10 µM | LL 47 human lung fibroblast viability, ATP luminescence; stronger effect = lower value | actives 1.1% (n = 85,000);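 active means viability at or below 50% in the single dose screen; inactive means viability above 50%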;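 further: compound exposure lasted 72 h before the ATP readout; 100% = median luminescence of untreated cell-only wells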
#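 Benchmarks: Cell-only wells, no compound | Test system: LL 47 human lung fibroblasts, passage 12 or lower | Input: 1,150 cells/well | Measured by: CellTiter-Glo luminescence measuring cellular ATP | Medium: IMEM, 15% FBS supplement | Schedule: Overnight attachment after seeding, then 72 h compound exposure at 37 °C | Doses: Compound addition at 0.1% DMSO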
# HUVEC inhibit – inhibitors of human endothelial cell proliferation; viability, % at 10 µM (by protocol); actives 1.1% (n = 86,000); HUVEC proliferation, CellTiter-Glo luminescence, 72 h; stronger effect = lower value;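 active means viability at or below 30%; inactive means viability above 30%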;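 further: 100% = median luminescence of DMSO-only cell control wells on each plate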
# PTEN del growth – suppresses growth of cells with PTEN deletion; actives 1.2% (n = 140,000); AID 827; viability, % at 10 µM; HCT116 PTEN-null viability, CellTiter-Glo, 60 h; stronger effect = lower value;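 active means viability at or below a set limit, 4 SD under the median of all tested compounds, cut at about 3.7% in these data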;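 further: PTEN knockout HCT116 line with beta catenin targeted HCT116 as companion control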
# HCT116 bCat-KO – beta-catenin-lacking colon tumor cell growth suppression; HCT116 beta-catenin knockout viability, CellTiter-Glo, 60 h; stronger effect = lower value; viability, % at 10 µM; actives 1.5% (n = 140,000); AID 818;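 active means viability at or under a set limit, the compound median less 4 SD, cut at about 6% in these data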;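 further: 0% = Hyamine 1622 control at 20 µM and 100% = untreated cell control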
# * marks the source's active call; other numbers are inactive results; . = no result given.
SMILES,H69AR inhibit,Fibroblast inh,HUVEC inhibit,PTEN del growth,HCT116 bCat-KO
Cc1cccc(OCC(=O)Nc2cc(C)ccc2O)c1,24.4*,95.4,81.6,94.7,86.5
CC(C)CC(NC(=O)CCl)c1ccccc1 (stereo not drawn),.,.,.,61.6,56.6
CC(C)(C)c1cc(NC(=O)c2cc(F)c(F)c(F)c2F)no1,35.0*,50.2,68.5,31.9,29.7
CCOC(=O)c1ccc(NC(=O)c2ccccc2C)cc1,.,.,.,97.5,97.1
Cc1cc(/C=N/n2cnnc2)c(C)n1-c1ccc(OCc2ccc(Cl)cc2Cl)cc1,5.8*,73.4,2.6*,4.0,3.7*
CC(=O)Nc1ccc(NC(=O)c2cc(C)nn2-c2ccccc2)cc1,88.7,105.3,111.4,93.7,94.8
CCCN(CCO)Cc1cccc(Br)c1,87.3,38.2*,87.6,92.3,98.1
CCCn1c(/N=C/c2cc(OC)ccc2O)nc2ccccc21,39.6*,108.0,81.5,77.3,80.2
CNc1ccc(Br)cc(C(=O)/C=C/c2ccc3c(c2)OCO3)c1=O,.,.,.,11.5,8.3
Cc1ccc(C(C)NC(=O)/C(C#N)=C\c2c(C)[nH]c3ccccc23)cc1 (stereo not drawn),.,.,.,97.0,93.3
O=C(CC1N=C2c3ccccc3N=C(SCc3ccc(F)cc3)N2C1=O)NCc1ccco1 (stereo not drawn),37.9*,92.9,64.1,77.0,79.3
Cc1ccc(C(=O)/C=C/c2ccccc2)o1,.,.,.,9.8,5.9*
O=C(Nc1cnn(Cc2ccc(Cl)cc2Cl)c1)c1noc2c1CCCC2,84.3,105.5,87.0,86.0,93.9
N=c1c(S(=O)(=O)c2ccccc2)cc2c(=O)n3ccccc3nc2n1CCN1CCOCC1,73.1,103.0,91.0,.,.
COC(=O)C1=C(C)N(c2cc(Cl)cc(Cl)c2)C(=O)C1,3.6*,70.4,80.9,65.3,65.8
CSc1nc(SCC(=O)NCc2ccco2)c2c3c(sc2n1)COC(C)(C)C3,23.4*,61.8,62.2,39.6,31.3
Cc1ccc(NC2=C(NCCO)C(=O)c3ccccc3C2=O)cc1,.,.,.,62.2,60.5
Cc1ccc(-c2nn3c(-c4cccc(Cl)c4)nnc3s2)cc1,21.5*,98.2,72.3,.,.
C#CCn1c(=NC(=O)c2ccc(S(=O)(=O)N3CCc4ccccc4C3)cc2)sc2cc(S(N)(=O)=O)ccc21,.,.,.,1.5*,1.4*
CC(C)(C)OC(=O)CN1C(=O)C(Sc2n[nH]c(-c3ccccc3)n2)CCc2ccccc21 (stereo not drawn),.,.,.,70.8,74.2
Cc1c(/C=N/NC(=O)c2cc(=O)[nH]c(=O)[nH]2)c2ccccn2c1C(=O)c1ccccc1,.,.,.,96.2,102.1
O=C(COC(=O)c1cc([N+](=O)[O-])ccc1NCc1ccccc1)NCc1ccccc1Cl,.,.,.,80.0,80.3
CCOc1ccccc1N1CCN(C(=O)C2c3ccccc3Oc3ccccc32)CC1,19.3*,68.1,56.1,13.8,14.6
COc1ccc(NC(=O)/C(Cl)=C(/Cl)S(=O)(=O)Cc2ccc(C)cc2)cn1,93.8,2.3*,5.4*,2.0*,3.1*
Cc1cccc(N2CCN(C(=O)c3ccc4nc(-c5ccco5)c(-c5ccco5)nc4c3)CC2C)c1 (stereo not drawn),54.4,87.3,23.3*,9.7,7.7
SMILES,H69AR inhibit,Fibroblast inh,HUVEC inhibit,PTEN del growth,HCT116 bCat-KO
Clc1ccc2c(c1)C(N1CCNCC1)Cc1ccccc1S2 (stereo not drawn),2.0*,2.4*,2.3*,1.7*,1.5*
O=c1c2ccccc2nc(-c2ccccc2)n1Cc1ccc(Cl)cc1,.,.,.,62.3,67.1
CCC(C)c1ccc2oc(-c3ccc(NC(=O)Cn4cnc5c(=O)n(C)c(=O)n(C)c54)cc3)nc2c1 (stereo not drawn),24.8*,34.1*,42.2,1.5*,1.6*
COc1cccc(N2CCN(c3ncnc4c3cnn4-c3ccc(C)cc3C)CC2)c1,55.5,33.2*,2.2*,3.1*,1.7*
Cc1ccc(N2C(N)=C(C#N)C(c3cccnc3)C3=C2CC(C)(C)CC3=O)cc1 (stereo not drawn),23.5*,78.7,87.0,90.7,87.4
CCSC1=C(C#N)C2(CCCCC2)C(C#N)=C(N)N1,79.1,86.2,89.6,87.0,81.2
N#CCSc1nc2cc(C(=O)N3CCC(C(N)=O)CC3)ccc2c2nc3ccccc3n12,63.2,98.8,85.5,7.4,5.0*
CCOc1ccc(CN(C)CC(=O)Nc2ccc([N+](=O)[O-])cc2Cl)cc1,.,.,.,78.4,86.9
S=C(Nc1ccccc1)Nc1ccc(OCc2ccc(Cl)cc2Cl)cc1,.,.,.,78.3,86.0
Cc1ccc(-n2nnnc2-c2nc3ccccc3s2)cc1,.,.,.,98.7,93.1

# Screening data from PubChem.
